Results taken from ChEMBL document CHEMBL4765240, “Design, Synthesis, and Immunological Evaluation of a Multicomponent Construct Based on a Glycotripeptoid Core Comprising B and T Cell Epitopes and a Toll-like Receptor 7 Agonist That Elicits Potent Immune Responses” (J Med Chem, 2018).
Calls of active or inactive are those of the source. The rule behind the calls is not given here. Numbered stars: 1 amine (or outer) side, 2 acyl side, 3 side chain; on linkers, the order of the positions; unused ones are H or OH. Square brackets hold non-standard residues; d marks the D form. Peptide text beside a SMILES is read from it. * marks the point of attachment. X4 = O=C(CCN(CCCO[C@H]1O[C@H](CO)[C@@H](O)[C@H](O)[C@@H]1O)[*:1])[*:2]; X3 = COCCOc1nc(N)c2[nH]c(=O)n(Cc3ccc(C(=O)*)cc3)c2n1; X2 = O=C(CCCCCn1cc(CN[*:1])nn1)[*:2]; Ahx = NCCCCCC(=O)O

Columns and labels:
[1] = system: Bone marrow cell; test: Adjuvanted-antitumor vaccine activity in C57BL/6 mouse bone marrow derived cells assessed as induction of IL-12 production at 10^-4 to 10^1 ug/ml incubated for 48 hrs by ELISA; format: functional, cell-based; details: dose 0.0001-10 µg/ml
How it was run: (§1)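 BMDCs from C57BL/6 bone marrow grown 6 days in 2-ME/10% FCS RPMI with GM-CSF-containing supernatant, about 60−70% CD11c⁺CD11b⁺. 10⁵ cells incubated at 37 °C for 48 h with increasing compound concentrations. IL-12p40 and IL-6 measured in supernatants by ELISA.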

[2] = system: Bone marrow cell; test: Adjuvanted-antitumor vaccine activity in C57BL/6 mouse bone marrow derived cells assessed as induction of IL-6 production at 10^-4 to 10^1 ug/ml incubated for 48 hrs by ELISA; format: functional, cell-based; details: dose 0.0001-10 µg/ml; how it was run: as §1
[3] = species on record: Mus musculus; test: Immuno-adjuvant activity in C57BL/6 mouse assessed as antibody response to Tn3G7K by measuring serum IgG levels at 11 .7 nmol, ID at day 0 and day 21 and measured post second dose; format: functional, organism-based; details: time 21.0 day
How it was run: (§2)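 Female C57BL/6 mice, 6 weeks old, were immunized intradermally with 11.7 nmol on days 0 and 21, and sera were taken on day 28. IgG was measured by ELISA on plates coated at 1 μg/mL, with the biotinylated Tn peptide captured on streptavidin plates for 1 h at 37 °C. Serum dilution series were detected with anti-mouse IgG-HRP and OPD/H2O2, read at 492 nm. Titer is the log10 of the highest dilution giving twice the absorbance of naive serum at 1/100, reported as mean SD.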

[4] = species on record: Mus musculus; test: Adjuvanted-antitumor vaccine activity in C57BL/6 mouse assessed as induction of OT2-T cell mediated IFNgamma production in lymph node at 1 ug/ml, ID incubated for 5 days by anti-IFNgamma staining based flow cytometry; format: functional, organism-based; details: dose 1.0 µg/ml, time 5.0 day
[5] = species on record: Mus musculus; test: Immuno-adjuvant activity in C57BL/6 mouse assessed as antibody response to OVA peptide by measuring serum IgG levels at 11 .7 nmol, ID at day 0 and day 21 and measured post second dose; format: functional, organism-based; details: time 21.0 day
[6] = system: Mus musculus; test: Adjuvanted-antitumor vaccine activity in C57BL/6 mouse assessed as fold increase in OT-2 T cells in spleen at 11.7 nmol, ID coadministered with OT2-derived CD4+ T cell after 5 days […]; format: functional; details: for fold change (FC): time 5 day
How it was run: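 2 × 10⁵ OT-II CD4⁺ T cells (from OT-II Rag2 TCR-transgenic knockout mice) transferred into C57BL/6 mice (6−10 weeks, n = 3 per group), then intradermal immunization with 11.7 nmol per mouse. Spleen collected after 5 days; OT-II cells counted by flow cytometry with anti-CD4, anti-Vα2 and anti-Vβ5.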

[7] = species on record: Mus musculus; test: Adjuvanted-antitumor vaccine activity in C57BL/6 mouse assessed as induction of OT2-T cell mediated IFNgamma production in lymph node at 11.7 nmol, ID incubated for 5 days by anti-IFNgamma staining based flow cytometry; format: functional, organism-based; details: time 5.0 day
How it was run: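 Lymph node cells taken at day 5, 5 × 10⁵ per well, restimulated 2 h at 37 °C with 50 μg/mL OVA 323−339 plus GolgiPlug. Fixed, permeabilized, stained with anti-CD4, anti-CD3 and anti-IFNγ; flow cytometry.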

[8] = species on record: Mus musculus; test: Adjuvanted-antitumor vaccine activity in C57BL/6 mouse assessed as induction of OT2-T cell mediated IFNgamma production in splenocytes at 11.7 nmol, ID followed by stimulation with OVA(323 to 339) peptide after 48 hrs by ELISA; format: functional, organism-based
How it was run: (§3)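 OT-II CD4⁺ T cells (2 × 10⁵) transferred into C57BL/6 mice (n = 3 per group), then 11.7 nmol per mouse given intradermally. Splenocytes harvested at day 5, cultured at 5 × 10⁵ per well with or without OVA 323−339 (1 μg/mL) at 37 °C for 48 h. IFN-γ and IL-5 measured in supernatants by ELISA.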

[9] = species on record: Mus musculus; test: Adjuvanted-antitumor vaccine activity in C57BL/6 mouse assessed as induction of OT2-T cell mediated IL-5 production in splenocytes at 11.7 nmol, ID followed by stimulation with OVA(323 to 339) peptide incubated for 48 hrs by ELISA; format: functional, organism-based; how it was run: as §3
[10] = species on record: Mus musculus; test: Immuno-adjuvant activity in C57BL/6 mouse assessed as antibody response to (2R,8R,11S,14R,20R)-14-(2-amino-2-oxoethyl)-20-((2S,5R,8S,11R,14S,17R,20S,23R,26S)-5,14-bis((1H-imidazol-5-yl)methyl)-36-(4-(22-(4-((6-amino-2-(2-methoxyethoxy)-8-oxo-7H-purin-9(8H)-yl)methyl)phenyl)-3,7,11,15,22-pentaoxo-6-(3-((2S,3S,4S,5S,6R)-3,4,5-trihydroxy-6-(hydroxymethyl)tetrahydro-2H-pyran-2-yloxy)propyl)-10,14-bis(3-((2S,3S,4S,5S,6S)-3,4,5-trihydroxy-6-(hydroxymethyl)tetrahydro-2H-pyran-2-yloxy)propyl)-2,6,10,14,21-pentaazadocosyl)-1H-1,2,3-triazol-1-yl)-23-(3-amino-3-oxopropyl)-29-sec-butyl-26-(hydroxymethyl)-17-isopropyl-2,8,11,20-tetramethyl-4,7,10,13,16,19,22,25,28,31-decaoxo-3,6,9,12,15,18,21,24,27,30-decaazahexatriacontanamido)-17-sec-butyl-11-(2-carboxyethyl)-2-(3-guanidinopropyl)-8-methyl-4,7,10,13,16,19-hexaoxo-3,6,9,12,15,18-hexaazatricosane-1,23-dioic acid by measuring serum IgG levels at 11 .7 nmol, ID at day 0 and day 21 and measured post second dose; format: functional, organism-based; how it was run: as §2
[11] = species on record: Mus musculus; test: Immuno-adjuvant activity in immunized-C57BL/6 mouse assessed as antibody recognition in sera against 21 at 11 .7 nmol, ID at day 1 and day 20 and measured post second dose on day 27; format: functional, organism-based
How it was run: (§4)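 C57BL/6 mice, n = 3 per group, received 11.7 nmol intradermally on days 1 and 20, and sera were taken on day 27. ELISA plates were coated at 1 μg/mL with the peptoid or the biotinylated Tn3G7K, the latter on streptavidin plates for 1 h at 37 °C. Serially diluted sera were detected with anti-mouse IgG-HRP and OPD, read at 492 nm. Log10 titer is the dilution giving twice the absorbance of 1/100 naive serum.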

[12] = species on record: Mus musculus; test: Immuno-adjuvant activity in immunized-C57BL/6 mouse assessed as antibody recognition in sera against 22 at 11 .7 nmol, ID at day 1 and day 20 and measured post second dose on day 27; format: functional, organism-based; how it was run: as §4
[13] = species on record: Mus musculus; test: Immuno-adjuvant activity in immunized-C57BL/6 mouse assessed as antibody recognition in sera against Tn3G7K at 11 .7 nmol, ID at day 1 and day 20 and measured post second dose on day 27; format: functional, organism-based; how it was run: as §4
[14] = system: Bone marrow cell; test: Adjuvanted-antitumor vaccine activity in C57BL/6 mouse bone marrow derived cells assessed as induction of T cell activation at 10^-4 to 10^1 ug/ml incubated for 3 days in presence of mouse OT2-derived CD4+ T cell by ELISA; details: dose 1.0 µg/ml, time 72.0 hrs
[15] = system: CD4+ve Th; test: Cytotoxicity against OT2 mouse CD4-positive T cells xenografted in C57BL/6 mouse assessed as reduction in cell viability in splenocytes by flow cytometry analysis; format: cell-based; details: in vivo

Compound	Activity [1]	Activity [2]	Activity [3]	Activity [4]	Activity [5]	fold change (FC) [6]	Activity [7]	Activity [8]	Activity [9]	Activity [10]	Activity [11]	Activity [12]	Activity [13]	Activity [14]	Activity ([6]; time 5.0 day)	Activity [15]
CC(=O)N[C@H]1[C@@H](OCCCNCCC(=O)N(CCCO[C@H]2O[C@H](CO)[C@H](O)[C@H](O)[C@H]2NC(C)=O)CCC(=O)N(CCCO[C@H]2O[C@H](CO)[C@H](O)[C@H](O)[C@H]2NC(C)=O)CCC(=O)OC(C)(C)C)O[C@H](CO)[C@H](O)[C@@H]1O	inactive	inactive														
COCCOc1nc(N)c2[nH]c(=O)n(Cc3ccc(C(=O)NCCCCCC(=O)N(CCCO[C@H]4O[C@H](CO)[C@H](O)[C@H](O)[C@H]4NC(C)=O)CCC(=O)N(CCCO[C@H]4O[C@H](CO)[C@H](O)[C@H](O)[C@H]4NC(C)=O)CCC(=O)N(CCCO[C@H]4O[C@H](CO)[C@H](O)[C@H](O)[C@H]4NC(C)=O)CCC(=O)OC(C)(C)C)cc3)c2n1	Active	Active	inactive	inactive	inactive											
COCCOc1nc(N)c2[nH]c(=O)n(Cc3ccc(C(=O)O)cc3)c2n1	inactive	inactive														
CC[C@H](C)[C@H](NC(=O)CCCCCn1cc(CNC(=O)CCN(CCCO[C@H]2O[C@H](CO)[C@H](O)[C@H](O)[C@H]2NC(C)=O)C(=O)CCN(CCCO[C@H]2O[C@H](CO)[C@H](O)[C@H](O)[C@H]2NC(C)=O)C(=O)CCN(CCCO[C@H]2O[C@H](CO)[C@H](O)[C@H](O)[C@H]2NC(C)=O)C(=O)CCCCCNC(=O)c2ccc(Cn3c(=O)[nH]c4c(N)nc(OCCOC)nc43)cc2)nn1)C(=O)N[C@@H](CO)C(=O)N[C@@H](CCC(N)=O)C(=O)N[C@@H](C)C(=O)N[C@H](C(=O)N[C@@H](Cc1cnc[nH]1)C(=O)N[C@@H](C)C(=O)N[C@@H](C)C(=O)N[C@@H](Cc1cnc[nH]1)C(=O)N[C@@H](C)C(=O)N[C@@H](CCC(=O)O)C(=O)N[C@H](C(=O)N[C@@H](CC(N)=O)C(=O)N[C@@H](CCC(=O)O)C(=O)N[C@@H](C)C(=O)NCC(=O)N[C@@H](CCCNC(=N)N)C(=O)O)[C@@H](C)CC)C(C)C (HELM PEPTIDE1{[COCCOc1nc(N)c2[nH]c(=O)n(Cc3ccc(C(=O)NCCCCCC(=O)N(CCCO[C@H]4O[C@H](CO)[C@H](O)[C@H](O)[C@H]4NC(C)=O)CCC(=O)N(CCCO[C@H]4O[C@H](CO)[C@H](O)[C@H](O)[C@H]4NC(C)=O)CCC(=O)N(CCCO[C@H]4O[C@H](CO)[C@H](O)[C@H](O)[C@H]4NC(C)=O)CCC(=O)[*:2])cc3)c2n1].[O=C(CCCCCn1cc(CN[*:1])nn1)[*:2]].I.S.Q.A.V.H.A.A.H.A.E.I.N.E.A.G.R}$$$$V2.0)	Active	Active	inactive		inactive	30	Active	Active	inactive	Active	Active	Active	inactive	Active		
CC[C@H](C)[C@H](NC(=O)CCCCCn1cc(CNC(=O)CCN(CCCO[C@H]2O[C@H](CO)[C@@H](O)[C@H](O)[C@@H]2O)C(=O)CCN(CCCO[C@H]2O[C@H](CO)[C@@H](O)[C@H](O)[C@@H]2O)C(=O)CCN(CCCO[C@H]2O[C@H](CO)[C@@H](O)[C@H](O)[C@@H]2O)C(=O)CCCCCNC(=O)c2ccc(Cn3c(=O)[nH]c4c(N)nc(OCCOC)nc43)cc2)nn1)C(=O)N[C@@H](CO)C(=O)N[C@@H](CCC(N)=O)C(=O)N[C@@H](C)C(=O)N[C@H](C(=O)N[C@@H](Cc1cnc[nH]1)C(=O)N[C@@H](C)C(=O)N[C@@H](C)C(=O)N[C@@H](Cc1cnc[nH]1)C(=O)N[C@@H](C)C(=O)N[C@@H](CCC(=O)O)C(=O)N[C@H](C(=O)N[C@@H](CC(N)=O)C(=O)N[C@@H](CCC(=O)O)C(=O)N[C@@H](C)C(=O)NCC(=O)N[C@@H](CCCNC(=N)N)C(=O)O)[C@@H](C)CC)C(C)C ({X3-Ahx}-[X4][X4][X4][X2]ISQAVHAAHAEINEAGR-OH)	Active	Active				30	Active	Active	inactive		Active	Active	inactive	Active		
CC[C@H](C)[C@H](N)C(=O)N[C@@H](CO)C(=O)N[C@@H](CCC(N)=O)C(=O)N[C@@H](C)C(=O)N[C@H](C(=O)N[C@@H](Cc1cnc[nH]1)C(=O)N[C@@H](C)C(=O)N[C@@H](C)C(=O)N[C@@H](Cc1cnc[nH]1)C(=O)N[C@@H](C)C(=O)N[C@@H](CCC(=O)O)C(=O)N[C@H](C(=O)N[C@@H](CC(N)=O)C(=O)N[C@@H](CCC(=O)O)C(=O)N[C@@H](C)C(=O)NCC(=O)N[C@@H](CCCNC(=N)N)C(=O)O)[C@@H](C)CC)C(C)C [ovalbumin peptide] (H-ISQAVHAAHAEINEAGR-OH)				inactive											inactive	Non-Toxic
